Reference: ChEMBL document CHEMBL1156156, “Conformationally-restricted amino acid analogues bearing a distal sulfonic acid show selective inhibition of system x(c)(-) over the vesicular glutamate transporter” (Bioorg Med Chem Lett, 2010)

Key:
[1] = biological target: T1, Cystine/glutamate transporter (Homo sapiens) (UniProt Q9UPY5); assay: Inhibition of amino acid transport system xc- in human SNB19 cells assessed as [3H]L-glutamate uptake at 500 uM after 24 hrs by liquid scintillation counting; assay type: cell-based; details: SNB-19
T1 sequence (whole entry): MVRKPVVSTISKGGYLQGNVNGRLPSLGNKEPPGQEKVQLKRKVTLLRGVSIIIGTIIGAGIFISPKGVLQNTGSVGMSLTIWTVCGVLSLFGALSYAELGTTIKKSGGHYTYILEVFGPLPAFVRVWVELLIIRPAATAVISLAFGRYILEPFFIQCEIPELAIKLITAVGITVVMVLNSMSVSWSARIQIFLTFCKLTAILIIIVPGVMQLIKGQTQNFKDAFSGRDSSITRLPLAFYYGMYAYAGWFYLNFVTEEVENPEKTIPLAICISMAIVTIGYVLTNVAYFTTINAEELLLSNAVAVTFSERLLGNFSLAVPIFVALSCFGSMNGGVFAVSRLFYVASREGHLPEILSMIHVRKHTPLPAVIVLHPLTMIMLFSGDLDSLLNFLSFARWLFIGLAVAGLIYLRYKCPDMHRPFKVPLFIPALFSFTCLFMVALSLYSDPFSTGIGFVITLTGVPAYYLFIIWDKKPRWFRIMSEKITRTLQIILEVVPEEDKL
In short: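 Uptake begun by adding ³H-L-glutamate (100 μM) with inhibitor (500 μM) to the wells and run for 5 min. Wells rinsed three times with 0°C HBHS, and cells lysed in 0.4 M NaOH for 24 h. A 200 μl aliquot was acidified with acetic acid and radioactivity counted against background.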

Rattus norvegicus = species on record: Rattus norvegicus; assay: Inhibition of VGLUT in rat brain synaptic vesicles assessed as [3H]L-glutamate uptake at 5 mM after 24 hrs by liquid scintillation counting; assay type: tissue-based
In short: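 Vesicular uptake used 250 μM L-glutamate as substrate, with inhibitor at 5 mM.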

[2] = biological target: T2, Cystine/glutamate transporter (Homo sapiens, UniProt Q9UPY5); assay: Inhibition of amino acid transport system xc-
T2 sequence (Q9UPY5 whole entry): T1 sequence (whole entry)
In short: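 Cells were given 100 μM ³H-L-glutamate plus 500 μM inhibitor, and uptake ran for 5 min. Wells were rinsed three times with 0°C HBHS, and cells were lysed in 0.4 M NaOH for 24 h. Acetic acid was added to a lysate aliquot, and radioactivity was counted against background.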

[3] = Inhibition of VGLUT

Compound	Drug uptake [1]	Drug uptake (Rattus norvegicus)	IC50 [2]	IC50 [3]
CC(N)(Cc1ccc(S(=O)(=O)O)cc1)C(=O)O (stereo unspecified)	106%	98%	–	–
N[C@H](Cc1ccc(S(=O)(=O)O)cc1)C(=O)O	101%	102%	–	–
N[C@H](C(=O)O)c1ccc(S(=O)(=O)O)s1	32%	92%	–	–
NC(C(=O)O)c1ccc(S(=O)(=O)O)s1 (stereo unspecified)	26%	81%	–	–
N[C@@H](Cn1oc(=O)[nH]c1=O)C(=O)O [QUISQUALATE]	–	–	5 µM	–
N[C@H](C(=O)O)c1ccc(C(=O)O)cc1	–	–	5 µM	–
Cc1cc(-c2ccc(/N=N/c3c(S(=O)(=O)O)cc4cc(S(=O)(=O)O)cc(N)c4c3O)c(C)c2)ccc1/N=N/c1c(S(=O)(=O)O)cc2cc(S(=O)(=O)O)cc(N)c2c1O [TRYPAN BLUE]	–	–	–	0.05 µM
NC(C(=O)O)c1ccc(-c2ccc(C(=O)O)cc2)cc1 (stereo unspecified)	27%	75%	–	–
NC(C(=O)O)c1ccc(-c2cccs2)s1 (stereo unspecified)	69%	53%	–	–
N[C@@H](C(=O)O)c1ccc(S(=O)(=O)O)s1	55%	104%	–	–
NC(C(=O)O)c1c[nH]cn1 (stereo unspecified)	96%	95%	–	–
NC(C(=O)O)c1ccc(Br)s1 (stereo unspecified)	83%	37%	–	–
N[C@H](C(=O)O)c1ccc(S(=O)(=O)O)cc1	55%	105%	–	–
Nc1c(/N=N/c2ccc(-c3ccc(/N=N/c4cc(S(=O)(=O)O)c5ccccc5c4N)cc3)cc2)cc(S(=O)(=O)O)c2ccccc12	–	31%	–	–
NC(C(=O)O)c1csc2ccccc12 (stereo unspecified)	53%	31%	–	–
N[C@@H](CS)C(=O)O	22%	–	–	–
Cc1csc(C(=O)O)c1N	83%	91%	–	–
Cc1c(C(=O)O)sc(N)c1C(=O)O	57%	44%	–	–
N[C@@H](C(=O)O)c1ccc(S(=O)(=O)O)cc1	98%	108%	–	–
N[C@@H](CCS(=O)(=O)O)C(=O)O	–	–	35 µM	–
NC(Cc1ccc(Br)cc1S(=O)(=O)O)C(=O)O (stereo unspecified)	83%	77%	–	–
N[C@@H](Cc1ccc(S(=O)(=O)O)cc1)C(=O)O	90%	131%	–	–
N[C@@H](COS(=O)(=O)O)C(=O)O	–	–	26 µM	–
Cc1cc(C(N)C(=O)O)sc1C (stereo unspecified)	73%	57%	–	–
